# Legend:
# Cutibacterium acnes [1] = assay: Antibacterial activity against drug-resistant Propionibacterium acnes EG7NS after 72 hrs; format: functional
# In short: (§1)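 MBC for P. acnes followed MIC assays by standard methodology. Samples were plated on Wilkins-Chalgren agar, incubated anaerobically in GENbox jars at 35 to 37°C, and examined for growth after 72 h.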
# Staphylococcus aureus [2] = assay: Antibacterial activity against methicillin-resistant Staphylococcus aureus after 20 to 24 hrs by broth microdilution method
# [3] = system: Corynebacterium diphtheriae; assay: Antibacterial activity against Corynebacterium diphtheriae after 48 hrs by broth microdilution method; format: functional
# In short: (§2)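 Broth microdilution per CLSI in cation-adjusted Mueller-Hinton broth supplemented with 0.5% (vol/vol) Tween 80. Plates incubated at 35°C in ambient air for 44 to 48 h, then read visually. MICs in μg/ml; a geometric mean MIC was calculated across the corynebacterial strains.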
# Cutibacterium acnes [4] = assay: Antibacterial activity against drug-resistant Propionibacterium acnes P429:1 (SC) after 48 hrs by broth microdilution method; format: functional
# In short: (§3)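 Broth microdilution MIC in Wilkins-Chalgren broth without lysed horse blood, following CLSI anaerobe guidelines. Plates were held in anaerobic jars with atmosphere generators (O2 <0.1% by 2.5 h, CO2 >15% by 24 h) at 35 to 37°C for 48 h. Growth was read with an illuminated plate reader and magnifying mirror.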
# Cutibacterium acnes [5] = assay: MBC/MIC ratio of Propionibacterium acnes SW3CD; format: functional
# In short: (§4)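 MIC by CLSI broth microdilution in Wilkins-Chalgren broth in anaerobic jars (O2 <0.1%, CO2 >15%), read after 48 h at 35–37°C on an illuminated plate reader. For MBC, samples were plated onto Wilkins-Chalgren agar and incubated anaerobically for 72 h at 35–37°C before growth was scored.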
# Cutibacterium acnes [6] = assay: Antibacterial activity against drug-resistant Propionibacterium acnes OK8/97 after 48 hrs by broth microdilution method; format: functional; in short: as §3
# Cutibacterium acnes [7] = assay: Antibacterial activity against drug-resistant Propionibacterium acnes P95 after 72 hrs; format: functional; in short: as §1
# [8] = Antibacterial activity against Streptococcus dysgalactiae subsp. dysgalactiae after 48 hrs by broth microdilution method; format: functional
# Cutibacterium acnes [9] = assay: Antibacterial activity against drug-resistant Propionibacterium acnes SW54EA after 48 hrs by broth microdilution method; format: functional; in short: as §3
# Cutibacterium acnes [10] = assay: Antibacterial activity against drug-resistant Propionibacterium acnes EG7NS after 48 hrs by broth microdilution method; format: functional; in short: as §3
# Cutibacterium acnes [11] = assay: Antibacterial activity against drug-resistant Propionibacterium acnes SW11 after 48 hrs by broth microdilution method; format: functional; in short: as §3
# [12] = system: Streptococcus equi subsp. zooepidemicus; assay: Antibacterial activity against Streptococcus equi subsp. zooepidemicus after 48 hrs by broth microdilution method; format: functional
# Cutibacterium acnes [13] = assay: Antibacterial activity against drug-resistant Propionibacterium acnes SW10 after 48 hrs by broth microdilution method; format: functional; in short: as §3
# Cutibacterium acnes [14] = assay: Antibacterial activity against drug-resistant Propionibacterium acnes GE4E after 48 hrs by broth microdilution method; format: functional; in short: as §3
# Cutibacterium acnes [15] = assay: Antibacterial activity against drug-resistant Propionibacterium acnes SW26 after 48 hrs by broth microdilution method; format: functional; in short: as §3
# Cutibacterium acnes [16] = assay: Antibacterial activity against drug-resistant Propionibacterium acnes FG7E after 48 hrs by broth microdilution method; format: functional; in short: as §3
# Staphylococcus aureus [17] = assay: Antibacterial activity against methicillin-susceptible Staphylococcus aureus after 48 hrs by broth microdilution method; format: functional
# Cutibacterium acnes [18] = assay: Antibacterial activity against drug-resistant Propionibacterium acnes P429:1 (BC) after 48 hrs by broth microdilution method; format: functional; in short: as §3
# Cutibacterium acnes [19] = assay: Antibacterial activity against drug-resistant Propionibacterium acnes EG3NS after 48 hrs by broth microdilution method; format: functional; in short: as §3
# Cutibacterium acnes [20] = assay: Antibacterial activity against drug-resistant Propionibacterium acnes SW3CD after 72 hrs; format: functional; in short: as §1
# Cutibacterium acnes [21] = assay: Antibacterial activity against drug-resistant Propionibacterium acnes P425:1 after 48 hrs by broth microdilution method; format: functional; in short: as §3
# Cutibacterium acnes [22] = assay: Antibacterial activity against drug-resistant Propionibacterium acnes SP64E after 48 hrs by broth microdilution method; format: functional; in short: as §3
# Cutibacterium acnes [23] = assay: MBC/MIC ratio of Propionibacterium acnes EG7NS; format: functional; in short: as §4
# [24] = system: Propionibacterium granulosum; assay: Antibacterial activity against drug-resistant Propionibacterium granulosum QK6/92 after 48 hrs by broth microdilution method
# Cutibacterium acnes [25] = assay: Antibacterial activity against drug-resistant Propionibacterium acnes P401:5 after 48 hrs by broth microdilution method; format: functional; in short: as §3
# [26] = system: Corynebacterium minutissimum; assay: Antibacterial activity against Corynebacterium minutissimum after 48 hrs by broth microdilution method; format: functional; in short: as §2
# Cutibacterium acnes [27] = assay: Antibacterial activity against drug-resistant Propionibacterium acnes GE46EB after 48 hrs by broth microdilution method; format: functional; in short: as §3
# Cutibacterium acnes [28] = assay: Antibacterial activity against drug-resistant Propionibacterium acnes P:413 after 48 hrs by broth microdilution method; format: functional; in short: as §3
# [29] = system: Propionibacterium granulosum; assay: Antibacterial activity against drug-resistant Propionibacterium granulosum NCTC-11865 after 48 hrs by broth microdilution method; format: functional; details: Cutibacterium granulosum, NCTC-11865, 48 h; in short: as §3
# Cutibacterium acnes [30] = assay: Antibacterial activity against drug-resistant Propionibacterium acnes P322:2 after 48 hrs by broth microdilution method; format: functional; in short: as §3
# Cutibacterium acnes [31] = assay: Antibacterial activity against drug-resistant Propionibacterium acnes SW101T after 48 hrs by broth microdilution method; format: functional; in short: as §3
# [32] = system: Staphylococcus epidermidis; assay: Antibacterial activity against Staphylococcus epidermidis after 48 hrs by broth microdilution method; format: functional
# Cutibacterium acnes [33] = assay: Antibacterial activity against drug-resistant Propionibacterium acnes SW16 after 48 hrs by broth microdilution method; format: functional; in short: as §3
# Streptococcus pyogenes = assay: Antibacterial activity against Streptococcus pyogenes after 20 to 24 hrs by broth microdilution method
# Cutibacterium acnes [34] = assay: Antibacterial activity against drug-resistant Propionibacterium acnes SW17 after 48 hrs by broth microdilution method; format: functional; in short: as §3
# Cutibacterium acnes [35] = assay: Antibacterial activity against drug-resistant Propionibacterium acnes SW101CDA after 48 hrs by broth microdilution method; format: functional; in short: as §3
# [36] = system: Corynebacterium amycolatum; assay: Antibacterial activity against Corynebacterium amycolatum after 48 hrs by broth microdilution method; format: functional; in short: as §2
# Cutibacterium acnes [37] = assay: Antibacterial activity against drug-resistant Propionibacterium acnes SW3CD after 48 hrs by broth microdilution method; format: functional; in short: as §3
# Cutibacterium acnes [38] = assay: Antibacterial activity against drug-resistant Propionibacterium acnes P95 after 48 hrs by broth microdilution method; format: functional; in short: as §3
# Cutibacterium acnes [39] = assay: Antibacterial activity against drug-resistant Propionibacterium acnes D-04/97 after 48 hrs by broth microdilution method; format: functional; in short: as §3
# Staphylococcus aureus [40] = assay: Antibacterial activity against borderline oxacillin-resistant Staphylococcus aureus after 20 to 24 hrs by broth microdilution method
# Cutibacterium acnes [41] = assay: MBC/MIC ratio of Propionibacterium acnes P95; format: functional; in short: as §4
# Corynebacterium jeikeium = assay: Antibacterial activity against Corynebacterium jeikeium after 48 hrs by broth microdilution method; format: functional; in short: as §2
# Cutibacterium acnes [42] = assay: Antibacterial activity against drug-resistant Propionibacterium acnes EG13NS after 48 hrs by broth microdilution method; format: functional; in short: as §3
compound,measurement,setting,value
CC[C@H]1OC(=O)[C@H](C)[C@@H](O[C@H]2C[C@@](C)(OC)[C@@H](O)[C@H](C)O2)[C@H](C)[C@@H](O[C@@H]2O[C@H](C)C[C@H](N(C)C)[C@H]2O)[C@](C)(O)C[C@@H](C)C(=O)[C@H](C)[C@@H](O)[C@]1(C)O [ERYTHROMYCIN],MBC,Cutibacterium acnes [1],> 32 µg/mL
same,MIC,Staphylococcus aureus [2],3.26 µg/mL
same,MIC,[3],1.47 µg/mL
same,MIC,Cutibacterium acnes [4],4 µg/mL
same,Ratio,Cutibacterium acnes [5],>=2
same,MIC,Cutibacterium acnes [6],0.125 µg/mL
same,MBC,Cutibacterium acnes [7],> 32 µg/mL
same,MIC,[8],0.09 µg/mL
same,MIC,Cutibacterium acnes [9],> 512 µg/mL
same,MIC,Cutibacterium acnes [10],≤ 0.06 µg/mL
same,MIC,Cutibacterium acnes [11],0.125 µg/mL
same,MIC,[12],0.14 µg/mL
same,MIC,Cutibacterium acnes [13],≤ 0.06 µg/mL
same,MIC,Cutibacterium acnes [14],> 512 µg/mL
same,MIC,Cutibacterium acnes [15],≤ 0.06 µg/mL
same,MIC,Cutibacterium acnes [16],> 512 µg/mL
same,MIC,Staphylococcus aureus [17],3.26 µg/mL
same,MIC,Cutibacterium acnes [18],2 µg/mL
same,MIC,Cutibacterium acnes [19],≤ 0.06 µg/mL
same,MBC,Cutibacterium acnes [20],0.125 µg/mL
same,MIC,Cutibacterium acnes [21],> 512 µg/mL
same,MIC,Cutibacterium acnes [22],> 512 µg/mL
same,Ratio,Cutibacterium acnes [23],>=533
same,MIC,[24],0.5 µg/mL
same,MIC,Cutibacterium acnes [25],2 µg/mL
same,MIC,[26],1.47 µg/mL
same,MIC,Cutibacterium acnes [27],> 512 µg/mL
same,MIC,Cutibacterium acnes [28],≤ 0.06 µg/mL
same,MIC,[29],0.125 µg/mL
same,MIC,Cutibacterium acnes [30],> 512 µg/mL
same,MIC,Cutibacterium acnes [31],> 512 µg/mL
same,MIC,[32],3 µg/mL
same,MIC,Cutibacterium acnes [33],≤ 0.06 µg/mL
same,MIC,Streptococcus pyogenes,0.32 µg/mL
same,MIC,Cutibacterium acnes [34],≤ 0.06 µg/mL
same,MIC,Cutibacterium acnes [35],> 512 µg/mL
same,MIC,[36],1.47 µg/mL
same,MIC,Cutibacterium acnes [37],≤ 0.06 µg/mL
same,MIC,Cutibacterium acnes [38],4 µg/mL
same,MIC,Cutibacterium acnes [39],≤ 0.06 µg/mL
same,MIC,Staphylococcus aureus [40],3.26 µg/mL
same,Ratio,Cutibacterium acnes [41],>8
same,MIC,Corynebacterium jeikeium,1.47 µg/mL
same,MIC,Cutibacterium acnes [42],≤ 0.06 µg/mL

# From ChEMBL document CHEMBL1143835, “Antipropionibacterial activity of BAL19403, a novel macrolide antibiotic” (2007)
